As usually defined, the efflux ratio is the permeability from basolateral to apical divided by that in the opposite direction, in the common usage. As a reminder, the inhibition is how much of the control response was suppressed. Lower therefore signals little suppression. As usually defined, the IC50 is the point on the concentration scale where inhibition reaches its midpoint. One may read the Papp A→B as the apparent permeability from the apical to the basolateral side of a cell layer. A word on the Papp B→A: it is how fast a substance crosses the layer from the basolateral side. For orientation: Ki means the dissociation constant of the complex between target and ligand, obtained from inhibition or displacement. Read a low Ki as tighter binding.

A short description of series [1]: Efflux ratio of apparent permeability across basolateral to apical side to apical to basolateral side in MDCK-MDR1 cells at 75 uM incubated for 2 hrs by UV-spectroscopy. In kind it is ADME, cell-based, Canis lupus familiaris. Conditions: dog. The gist of the method:
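MDCK-MDR1 monolayers expressing the P-gp efflux system. Apparent permeability was measured in both directions, apical→basolateral and basolateral→apical. Efflux ratio calculated as Papp BL / Papp AP. Papp values are mean ± SEM of three independent experiments.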

Series [2] addresses T1, Cholinesterase (Homo sapiens, UniProt P06276). In words: Inhibition of human BChE using butyrylthiocholineiodide as substrate at 10 uM measured for every 30 sec for 5 mins by Ellman's method relative to control. The gist of the method: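 Single-concentration test, reported as % inhibition at 10 μM. Values are mean ± SEM of three independent experiments.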
Background: In Ellman's method for cholinesterases, released thiocholine reacts with DTNB.

The target in series [3] is T2, Acetylcholinesterase (Homo sapiens, UniProt P22303). In words: Inhibition of human AChE using acetylthiocholineiodide as substrate measured for every 30 sec for 5 mins by Ellman's method.
T2 sequence (P22303 whole entry): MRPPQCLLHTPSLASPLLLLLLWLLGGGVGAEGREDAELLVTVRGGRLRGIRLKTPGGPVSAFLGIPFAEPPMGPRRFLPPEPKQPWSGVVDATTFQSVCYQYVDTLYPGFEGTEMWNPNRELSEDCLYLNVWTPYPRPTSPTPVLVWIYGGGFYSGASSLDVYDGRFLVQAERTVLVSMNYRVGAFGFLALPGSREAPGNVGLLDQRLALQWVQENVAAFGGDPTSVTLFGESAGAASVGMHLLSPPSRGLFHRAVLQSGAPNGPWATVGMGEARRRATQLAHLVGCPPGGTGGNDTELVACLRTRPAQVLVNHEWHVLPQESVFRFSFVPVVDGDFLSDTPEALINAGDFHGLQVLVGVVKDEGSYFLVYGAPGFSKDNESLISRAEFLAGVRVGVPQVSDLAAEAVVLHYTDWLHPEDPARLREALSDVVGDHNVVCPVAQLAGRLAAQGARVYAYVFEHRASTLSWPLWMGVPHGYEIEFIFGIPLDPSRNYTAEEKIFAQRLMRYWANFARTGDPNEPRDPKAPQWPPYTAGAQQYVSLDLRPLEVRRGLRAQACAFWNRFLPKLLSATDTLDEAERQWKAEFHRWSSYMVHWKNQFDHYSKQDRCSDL
Series [4] in a line: Apparent permeability across apical to basolateral side in MDCK-MDR1 cells at 75 uM incubated for 2 hrs by UV-spectroscopy. In kind it is ADME, cell-based, Canis lupus familiaris. Conditions: dog. Put shortly:
(§1)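 MDCK-MDR1 monolayers expressing the P-gp efflux system. Apparent permeability (Papp) was measured in both directions: apical to basolateral, and basolateral to apical. Efflux ratio = Papp BL/Papp AP. Values are mean ± SEM of three independent experiments.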

For series [5], the target named is T1, Cholinesterase. In words: Inhibition of human BChE using butyrylthiocholineiodide as substrate measured for every 30 sec for 5 mins by Ellman's method. Put shortly:
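Values are mean ± SEM of three independent experiments.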

Series [6] is described as follows: Apparent permeability across basolateral to apical side in MDCK-MDR1 cells at 75 uM incubated for 2 hrs by UV-spectroscopy. The series is classed as ADME, cell-based, Canis lupus familiaris. Conditions: dog. Put shortly:
as §1

Series [7] can be described thus: Cytotoxicity against human HepG2 cells assessed as cell viability at 20 to 100 uM incubated for 2 hrs by MTT assay relative to control. In kind it is cell-based. Conditions: read-out: Activity. Put shortly: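 HepG2 human liver cancer cells were exposed to 20–100 μM for 2 h. Viability was read by MTT reduction, expressed as % of untreated control cells in DMEM. Values are mean ± SEM of six replicates. Difference from control was tested by Student's t test (p < 0.01).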

The nature of series [8]: Cytotoxicity against MDCK-MDR1 cells assessed as cell viability at 100 uM incubated for 72 hrs by MTT assay relative to control. In kind it is ADME, cell-based, Canis lupus familiaris. Conditions: dog, read-out: Activity. On the technique in general: Tetrazolium assays rely on reduction of a dye to a coloured formazan, in cell work by metabolically active cells.
A short description of series [9]: Cytotoxicity against MDCK-MDR1 cells assessed as cell viability at 100 uM incubated for 24 hrs by MTT assay relative to control. The series is classed as ADME, cell-based, Canis lupus familiaris. Conditions: dog, read-out: Activity.
Series [10] addresses T2, Acetylcholinesterase. In words: Mixed type inhibition of human AChE using acetylthiocholineiodide as substrate measured for every 30 sec for 5 mins by Ellman's method.
Series [11] concerns MDCK-MDR1. In words: Cytotoxicity against MDCK-MDR1 cells assessed as cell viability incubated for 72 hrs by MTT assay relative to control. The series is classed as ADME, cell-based. Conditions: Canis lupus familiaris, MDCK-MDR1, 72 h.
The target in series [12] is Cholinesterases; ACHE & BCHE (Homo sapiens) (UniProt P06276+P22303). In words: Selectivity index, ratio of IC50 for human BChE to IC50 for human AChE. In kind it is protein assay.
Chain of Cholinesterases; ACHE & BCHE (Homo sapiens) (P06276 whole entry, looked up): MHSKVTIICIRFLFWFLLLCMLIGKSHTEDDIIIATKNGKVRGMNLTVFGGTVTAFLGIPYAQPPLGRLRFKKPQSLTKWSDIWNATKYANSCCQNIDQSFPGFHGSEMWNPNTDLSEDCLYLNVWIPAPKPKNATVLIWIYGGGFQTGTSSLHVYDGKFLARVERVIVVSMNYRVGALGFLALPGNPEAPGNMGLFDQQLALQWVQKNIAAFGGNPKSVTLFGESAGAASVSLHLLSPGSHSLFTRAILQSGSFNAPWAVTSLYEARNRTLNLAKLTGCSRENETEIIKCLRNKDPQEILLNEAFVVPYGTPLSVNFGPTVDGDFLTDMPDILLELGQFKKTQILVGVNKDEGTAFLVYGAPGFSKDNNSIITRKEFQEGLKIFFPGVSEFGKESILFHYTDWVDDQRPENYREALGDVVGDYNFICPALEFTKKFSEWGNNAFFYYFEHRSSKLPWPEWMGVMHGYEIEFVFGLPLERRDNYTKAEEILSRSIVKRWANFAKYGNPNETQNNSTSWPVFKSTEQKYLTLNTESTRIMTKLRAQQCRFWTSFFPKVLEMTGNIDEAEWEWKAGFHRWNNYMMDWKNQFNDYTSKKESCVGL
Chain of Cholinesterases; ACHE & BCHE (Homo sapiens) (P22303 whole entry, looked up): as the sequence (P22303 whole entry) above
In series [13] the target is T2, Acetylcholinesterase. In words: Potency index, ratio of Ki of donepezil to Ki of compound for mixed type inhibition of human AChE using acetylthiocholineiodide as substrate measured for every 30 sec for 5 mins by Ellman's method.

T1 sequence (P06276 whole entry): as the sequence (P06276 whole entry, looked up) above

For `CN1C(=O)CN=C(c2ccccc2)c2cc(Cl)ccc21` [DIAZEPAM], in [1], the efflux ratio at 2 h, 75 µM came out at 0.7.

In series [2], `COc1cc2cc(NC(=O)C3CCN(Cc4ccccc4)CC3)c(=O)oc2cc1OC` yielded an inhibition of 21%. For the same molecule, in series [3], the IC50 stood at 223 nM.

On to `COc1cc2cc(NC(=O)[C@H]3CCC[C@@H](NCc4ccccc4)C3)c(=O)oc2cc1OC` (racemic) [listing 1 of 2 here], for which the Papp A→B at 2 h, 75 µM in series [4] came out at 37 ×10⁻⁶ cm/s. In addition, the IC50 in series [5] came out at 6250 nM; in series [3] it was 36.5 nM; in series [11], 30000 nM. For the same molecule, the Papp B→A at 2 h, 75 µM in series [6] stood at 8.4 ×10⁻⁶ cm/s. For the same molecule, the viability at 2 h, up to 100 µM in [7] was 80 to 90%. The viability at 72 h, 100 µM in series [8] was 37%. Besides, the viability at 24 h, 100 µM in [9] was found to be 60%. In addition, in series [10], the Ki turned out to be 46.6 nM. The efflux ratio at 2 h, 75 µM in series [1] came to 0.22.

As for `COc1cc2cc(NC(=O)[C@H]3CCC[C@@H](NCc4ccccc4)C3)c(=O)oc2cc1OC`, the figures for the IC50 in series [5] and in series [3] were 2330 nM and 380 nM, respectively. Moreover, the affinity in [10] corresponds to a Ki of 93.4 nM.

As for `COc1cc2cc(NC(=O)[C@@H]3CCC[C@H](NCc4ccccc4)C3)c(=O)oc2cc1OC`, the half-inhibitory concentration (IC50) is 14100 nM in series [5] and 19.2 nM in series [3]. This molecule also displayed a Ki in series [10] of 19.1 nM. Moreover, the Ratio IC50 in series [12] came out at 730.

Take `COc1cc2cc(NC(=O)CCCNCc3ccccc3)c(=O)oc2cc1OC`: the IC50 in [5] was determined as 181 nM; in series [3] it was 748 nM.

Regarding `COc1cc2cc(NC(=O)[C@H]3CCC[C@@H](NCc4ccccc4)C3)c(=O)oc2cc1OC` (racemic) [listing 2 of 2 here], the Ratio Ki in series [13] was determined as 4.
